From ChEMBL document CHEMBL3286242, “Design, synthesis and biological evaluation of arylcinnamide hybrid derivatives as novel anticancer agents” (Eur J Med Chem, 2014) come the findings set out here.

Calls of active or inactive are those of the source. The calls are words filed in the database; no cut-off is given here.

Data set [1] deals with HeLa. Kind of data set: Cytotoxicity against human HeLa cells assessed as growth inhibition after 72 hrs by MTT assay. It is filed as functional, cell-based. On the technique in general: Tetrazolium assays rely on reduction of a dye to a coloured formazan, in cell work by metabolically active cells.
For the next data set, the system named is LoVo. As to the kind of experiment: Cytotoxicity against human LoVo cells assessed as growth inhibition after 72 hrs by MTT assay. It is filed as functional, cell-based.
Data set [2] in a line: Selectivity ratio of IC50 for human resting PBMC to IC50 for human Jurkat cells. In kind it is ADME, cell-based. The settings on record: resting PBMC versus Jurkat cells, read-out: Ratio IC50.
Data set [3] is described as follows: Cytotoxicity against human LoVo/DX cells assessed as growth inhibition after 72 hrs by MTT assay. It is filed as functional, cell-based.
Data set [4] in a line: Cytotoxicity against human CEM/VBL100 cells assessed as growth inhibition after 72 hrs by MTT assay. It is filed as functional, cell-based. Particulars: CEM/VBL100, 72 h.
Another data set relates to CCRF-CEM. Kind of data set: Resistance ratio of IC50 for human CEM/VBL100 cells to IC50 for human CEM cells. It is filed as functional. Summed up:
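Ratio of IC50 in resistant line to IC50 in parental line (CEMVbl-100/CEM; LoVoDoxo/LoVo), each IC50 from 72 h MTT dose–response curves, ≥3 independent experiments.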

A further data set concerns the target Tubulin (Homo sapiens) (UniProt P68371+Q9H4B7+P0DPH7+P68366+Q13509+Q71U36+P04350+Q3ZCM7+P07437+P68363+Q9BQE3+Q6PEY2+Q13885+Q9BVA1+Q9BUF5). Kind of data set: Inhibition of tubulin polymerization in human HeLa cells assessed as microtubule disruption at 2.5 to 5 uM after 24 hrs by immunofluorescence microscopy relative to untreated control. In kind it is cell-based. Summed up: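 HeLa cells exposed 24 h to 2.5 or 5.0 μM versus untreated; fixed in cold 4% formaldehyde 15 min, stained with anti-β-tubulin monoclonal (1:1000) and Alexa secondary (1:2000), DAPI counterstain; imaged by confocal microscopy at 20×.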

The subject of data set [5] is HeLa. As to the kind of experiment: Cell cycle arrest in human HeLa cells assessed as accumulation at G2/M phase after 24 hrs by propidium iodide staining-based flow cytometry. In kind it is functional. In outline: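 HeLa cells in exponential growth (2.5 × 10^5) treated 24 h at various concentrations; ethanol-fixed (70%, ice-cold), lysed with RNase A/0.1% Triton X-100, PI-stained; DNA content by flow cytometry, phase percentages from DNA histograms.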
In general terms: Flow cytometry measures light scatter and fluorescence of single cells or particles in a stream.

Data set [6] has as its system HeLa. Kind of data set: Induction of apoptosis in human HeLa cells assessed as cell viability at 2.5 uM after 48 hrs by MTT assay in presence of dithiothreitol. In kind it is functional, cell-based. Summed up: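 HeLa cells exposed to 2.5 μM compound for 48 h with scavengers (NAC 100 μM, GSH 1 mM or DTT 1 mM, among others); viability by MTT; means ± SEM of four independent experiments, Student's t-test.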

Data set [7] concerns HeLa. Kind of data set: Induction of apoptosis in human HeLa cells assessed as caspase-3 activation after 24 to 48 hrs by Western blotting analysis. It is filed as functional, cell-based. In outline:
(§1)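 HeLa cells treated at indicated concentrations and times; washed in cold PBS, lysed 30 min at 0 °C, cleared at 15 000 × g; 20 μg protein resolved on 7.5–15% gradient SDS-PAGE, blotted to PVDF, primary antibodies 2 h room temperature, peroxidase secondary 60 min, ECL detection; β-actin reprobe for loading.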
For orientation: In western blotting, separated proteins are transferred to a membrane and probed.

The test system of data set [8] is HeLa. As to the kind of experiment: Induction of apoptosis in human HeLa cells assessed as caspase-8 activation at 1 to 2.5 uM after 24 to 48 hrs by Western blotting analysis. It is filed as functional, cell-based. In outline:
as §1

The test system of data set [9] is HeLa. As to the kind of experiment: Induction of apoptosis in human HeLa cells assessed as reduction in Bcl-2 protein expression at 1 to 2.5 uM after 48 hrs by Western blotting analysis. In kind it is functional, cell-based. Summed up: as §1
The test system of data set [10] is HeLa. Kind of data set: Induction of apoptosis in human HeLa cells assessed as GSH depletion after 24 hrs by CMFDA staining-based flow cytometry. In kind it is functional, cell-based. Summed up: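 HeLa cells treated 24 h with compound, alone or with 100 μM NAC; harvested and loaded with 5 μM CMFDA, 30 min at 37 °C; intracellular GSH read as CMFDA fluorescence by flow cytometry; means ± SEM.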

A word on the IC50: it is the concentration needed to halve the response being measured. Regarding `C=C(Br)C(=O)Nc1ccc(/C=C/C(=O)Nc2cc(OC)c(OC)c(OC)c2)cc1`, the IC50 in the data set with HeLa [1] was 490 nM; in the data set on LoVo, 2100 nM; in data set [3] it was 1370 nM; in data set [4] it was 15 nM. The selectivity ratio in data set [2] turned out to be 10. Also, the “Ratio IC50” value with CCRF-CEM was determined as 0.6. Moreover, the inhibition result on Tubulin (Homo sapiens) is “inactive”. The Activity result with HeLa [5], in the data set with HeLa [7] and in the data set on HeLa [10] was “Dose-dependent effect” in each case. Besides, in the data set on HeLa [6], the result was inactive. Also, the outcome in the data set on HeLa [8] and in the data set with HeLa [9] was Active.
